M4 PAM: potentiates acetylcholine response at human M4 receptor; P08173; CHO-K1 hM4/Gqi5, Fluo-8 calcium fluorescence, ACh EC20; 0% = ACh EC20, 100% = maximal ACh; activation, % at 3 µM; 0.4% of 360,000 active; AID 624126;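 active = activation above its plate's cutoff, the mean activation of sample wells plus 3 SD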
Target sequence (P08173 whole entry, looked up): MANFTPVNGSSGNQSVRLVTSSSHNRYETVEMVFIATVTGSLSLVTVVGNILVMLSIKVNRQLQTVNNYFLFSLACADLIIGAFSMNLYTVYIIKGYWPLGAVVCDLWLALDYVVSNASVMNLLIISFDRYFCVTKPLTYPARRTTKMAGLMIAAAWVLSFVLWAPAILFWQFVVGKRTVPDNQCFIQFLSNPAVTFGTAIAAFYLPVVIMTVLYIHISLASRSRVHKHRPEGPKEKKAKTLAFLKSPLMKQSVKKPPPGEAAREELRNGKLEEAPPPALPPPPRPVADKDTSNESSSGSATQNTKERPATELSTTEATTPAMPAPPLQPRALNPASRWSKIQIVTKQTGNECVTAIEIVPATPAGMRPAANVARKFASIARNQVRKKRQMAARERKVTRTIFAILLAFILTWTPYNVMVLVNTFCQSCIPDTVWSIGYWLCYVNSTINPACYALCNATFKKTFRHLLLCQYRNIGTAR
CHRM5 antagonist: CHRM5 antagonism in calcium assay | P08912 | AID 624040 | 0.59% of 360,000 active | CHO-hM5 cells, Fluo-8 calcium fluorescence, ACh EC80 | inhibition, % at 3 µM;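 active = inhibition above a per-plate cutoff, the mean of that plate's test compounds plus 3 SD, cut at about 27% in these data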;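 also: 0% = acetylcholine EC80 with DMSO and 100% = DMSO without agonist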
M4 antag: antagonists of human muscarinic M4 receptor (CHRM4) | P08173 | CHO-hM4 cells, ACh EC80, Fluo-8 calcium fluorescence | inhibition, % at 3 µM | 0.73% of 360,000 active | AID 624125;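 active = inhibition above its plate's cutoff, the mean inhibition of sample wells plus 3 SD, cut at about 27% in these data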;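 also: 0% = acetylcholine EC80 with DMSO and 100% = DMSO without agonist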
M5 PAM: potentiates acetylcholine response at human M5 receptor; P08912; CHO-K1 hM5, Fluo-8 calcium, ACh EC20 PAM; 0% = ACh EC20, 100% = ACh EC100; activation, % at 3 µM; 0.3% of 360,000 active; AID 624038;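 active = activation above the run cutoff, the mean activation of all test compounds plus 3 SD, cut at about 18% in these data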
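system = human M5 receptor in CHO-K1 cells | compound = one concentration, 3 µM final (nominal) | schedule = Post-acetylcholine fluorescence recording 140 s | signal = Fluo-8 calcium dye fluorescence, kinetic read | benchmarks = low control EC20 acetylcholine (0%), high control EC100 acetylcholine (100%) | repeats = singlicate, one well per test compound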
M5 ag: CHRM5 agonism in calcium assay; CHO-K1 hM5 cells, Fluo-8 calcium fluorescence; 0% DMSO wells, 100% maximal acetylcholine response; activation, % at 3 µM; 0.19% of 360,000 active; AID 624037;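 active = activation above the run's mean over test compounds plus 3 SD, cut at about 23% in these data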;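 also: signal is peak over basal fluorescence ratio across the kinetic read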
CHRM4 agonist: CHRM4 agonism in calcium assay; activation, % at 3 µM; P08173; CHO-K1 hM4/Gqi5, Fluo-8 calcium fluorescence; vehicle 0%, full acetylcholine response 100%; 0.14% of 360,000 active; AID 624127;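 active = activation above the run mean over all test wells plus 3 SD, cut at about 32% in these data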;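 also: peak over basal fluorescence ratio per well then scaled between controls; 0% = DMSO wells and 100% = acetylcholine at EC100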
* hit, by the source's call; ! = not confirmed by another sample. An excerpt weighted towards active compounds, which were near 1.8% of everything screened.

SMILES | M4 PAM | CHRM5 antagonist | M4 antag | M5 PAM | M5 ag | CHRM4 agonist
CC1(C(=O)NCc2ccccc2)CCC(=O)N1C1CC1 (configuration not stated) | 5.9 | -8.3 | -11.8 | 3.2 | 1.1 | 0.6
CCN(CC)c1ccc2cc(-c3nc4ccccc4n3C)c(=O)oc2c1 | 0.9 | 5.4 | 7.0 | -5.3 | 7.6 | 20.3
C1C2CC3C1C3C2=NN=C1C2CC3C(C2)C13 | 11.1 | 1.1 | -5.9 | -0.7 | 0.5 | 0.9
Cc1c(C(=O)NCc2ccc3c(c2)OCO3)oc2ccc(S(=O)(=O)N3CCCCC3)cc12 | -26.6 | 15.0 | 27.4* | -18.8 | 3.7 | 15.5
COc1ccccc1-[n+]1c(C)cc(/C=C2\Sc3ccccc3N2C)cc1C | -39.8 | 53.4* | 40.1* | -28.7 | 14.4 | 15.9
O=c1cc(CN2CCCC2)c2c(ccc3ccccc32)o1 | 1.0 | 6.1 | -1.5 | -0.1 | -0.4 | 0.3
CC(C)CC(NS(=O)(=O)OCC(Cl)(Cl)Cl)c1ccccc1 (configuration not stated) | -14.9 | 12.3 | 29.9* | -24.3 | -8.0 | 0.3
CCOC(=O)N1CCN(C(=O)c2cc(C)no2)CC1 | 7.3 | -0.2 | -9.1 | 2.5 | 2.2 | 1.2
CC1CCN(CCCCOc2ccc(C(=O)c3ccccc3)cc2)CC1 | -17.0 | 3.0 | 42.2* | -12.2 | -11.0 | 3.3
Clc1ccccc1OCc1nnc(-c2ccccc2Br)o1 | -0.5 | 1.1 | 8.7 | -2.1 | -3.4 | 0.2
Cc1nn(CC(=O)Nc2ccc(C(=O)N3CCCC3)cc2)c(=O)c2ccccc12 | 9.7 | 18.7 | -7.6 | 38.7* | 2.7 | -1.7
CCc1nc2ccc(C(=O)NCCCN3CCCC3=O)cn2c1N(C)C(=O)Nc1ccccc1OC | 0.6 | -1.4 | 3.6 | 1.3 | 0.9 | 0.7
O=C(Nc1ccc(Cl)cc1)Nc1ccc(N2CCCC2)c(S(=O)(=O)Nc2ccccc2Cl)c1 | -5.4 | 27.4* | 16.5 | -15.3 | -0.7 | 6.1
CCCSc1nc(C)c(CC(=O)O)c(=O)[nH]1 | 28.1* | -4.9 | 1.7 | 10.0 | 1.1 | 0.5
CSc1ccccc1NC(=O)CCc1ccccc1 | 22.0* | 6.0 | -11.3 | 6.9 | -7.0 | 0.3
CC(NCc1ccc(OCC(N)=O)cc1)C12CC3CC(CC(C3)C1)C2 (configuration not stated) | -14.9 | 3.6 | 28.9* | -3.5 | -1.3 | 1.5
CC(C)c1ccc(CC(=O)N2CCC2(C)C(=O)Nc2ccc3c(c2)OCO3)cc1 (configuration not stated) | -2.8 | 4.7 | -11.5 | -8.4 | 4.8 | 11.7
CCC(CC)C(=O)N(C)c1c(C)nc2c(OCCC3CCCCC3)cccn12 | -7.6 | 5.9 | -7.2 | -4.1 | -2.4 | -2.9
Cc1cc(C)c(OCCOCCN2CCCC2)c(C)c1 | -17.4 | 8.2 | -0.6 | 1.5 | -12.0 | 1.4
CCN(CC)CCOC(=O)C(Cc1ccco1)Cc1cccc2ccccc12 (configuration not stated) | -14.8 | 28.5* | 17.4 | -27.4 | -16.0 | 12.5
CCOc1ccc(NS(=O)(=O)c2ccc(C(=O)N3CC(C)OC(C)C3)cc2)cc1 (configuration not stated) | -6.4 | 4.8 | 2.7 | -16.8 | 57.1* | 66.4*
CN(C)c1cc[n+](Cc2c(Cl)cccc2Cl)cc1 | -34.4 | 55.0* | 60.6* | -20.2 | -6.1 | 0.8
Cc1nc2c(OCc3ccc(Cl)cc3)cccn2c1N(C)C(=O)CCC1CCCC1 | 2.5 | -0.6 | -5.5 | 0.6 | -1.4 | 0.5
O=C(CSc1nnc(CNc2ccc(F)cc2)o1)c1ccccc1 | 22.8* | -1.6 | -21.3 | 5.5 | -2.5 | 3.7
O=C(Nc1ccc2c(c1)OCCO2)C(CCc1ccccc1)N1CCC(Cc2ccccc2)CC1 (configuration not stated) | 4.1 | -4.7 | -1.6 | -3.2 | 0.1 | 0.7
SMILES | M4 PAM | CHRM5 antagonist | M4 antag | M5 PAM | M5 ag | CHRM4 agonist
CCOc1ccc(NC(=O)c2cccc(-n3cnnn3)c2)cc1 | 21.0 | 3.5 | 26.6* | -2.1 | -0.4 | 1.8
CC(=O)c1ccc(N2CCN(CC(O)COC(c3ccccc3)c3ccccc3C)CC2)cc1 (configuration not stated) | -23.2 | 31.7* | 81.0* | -16.2 | -5.8 | 12.5
CC(=O)c1ccc(N2CCC(c3cc(-c4ccc(Cl)cc4Cl)n[nH]3)CC2)c([N+](=O)[O-])c1 | -16.4 | 15.8 | 34.0* | -9.9 | -1.1 | 5.5
COc1ccc(OCC(=O)NNC(=S)NC(=O)C2CC2)cc1 | 8.6 | -5.7 | -11.0 | -1.8 | -3.9 | 0.5
Cn1nc(C(F)(F)F)c(-c2ccc(Br)cc2)c1NC(=O)Nc1ccc(F)cc1F | -13.9 | 29.7* | 8.3 | -19.8 | 8.9 | 13.7
O=S(=O)(Nc1cc(Sc2ncn[nH]2)c(O)c2ccccc12)c1ccccc1 | -5.8 | 28.4* | 19.9 | -3.7 | 1.1 | 13.9
CCC(=O)N1CCC(C)(C(=O)NCc2ccc(F)cc2)C1 (configuration not stated) | 0.9 | -6.4 | -13.2 | 2.5 | 0.8 | 0.7
O=S(=O)(Nc1ccc(F)cc1)c1ccc(S(=O)(=O)N2CCOCC2)cc1 | -2.7 | 0.3 | 2.6 | -4.8 | 27.0* | 17.7
COc1ccc(NC(=O)c2ccccc2N2C(=O)C3C4C=CC(C5CC45)C3C2=O)c(OC)c1 (configuration not stated) | 15.0* | 3.8 | -9.1 | 10.9 | -0.1 | 5.5
CCOC(=O)[C@]12CCC=C1N(Cc1cccc3ccccc13)C(=O)[C@H](CC(=O)NCC1CCCCC1)C2 | -4.2 | 1.0 | -3.5 | -3.1 | -1.0 | -2.0
CCN(CC)c1ccc(S(=O)(=O)N2CCOCC2)cc1NC(=O)COC(=O)/C=C/c1ccc(C)o1 | -8.7 | 31.1* | 10.8 | -34.0 | -2.4 | 22.1
CNC(=O)OCc1snc(-c2ccccc2)c1COC(=O)NC | 12.3 | 1.4 | -10.3 | 0.9 | 0.5 | 2.4
O=c1oc2ccccc2n1CCCCCn1c(=O)oc2ccccc21 | -6.0 | 2.4 | 8.7 | -5.6 | -5.3 | 1.6
COc1ccc(S(=O)(=O)n2nc(OC(=O)c3ccccc3)cc2N)cc1 | 9.5 | 1.6 | -1.7 | 2.0 | -8.8 | -0.2
O=c1[nH]c(=O)n(C2OC(CO)C(O)C2O)c2c1CCCC2 (configuration not stated) | -5.1 | 3.2 | 7.9 | -1.2 | -0.1 | -0.2
Nc1nc(-c2ccccn2)nc(N)c1Cc1ccccc1F | 6.0 | -7.7 | 21.5 | 3.9 | 5.4 | 2.4
CCc1nc2ccc(C(=O)N(C)C(C)C)cn2c1N(CC)Cc1cccc(Br)c1 | -1.3 | -3.7 | -19.5 | -9.0 | -4.1 | -1.9
O=C(c1[nH]c(C(F)(F)F)nc1-c1ccccc1)N1CCN(c2cccc(C(F)(F)F)n2)CC1 | 0.5 | 1.9 | -25.7 | -0.4 | -5.6 | 5.5
CN1/C(=C\C(=O)COC(=O)c2ccco2)C(C)(C)c2ccccc21 | -7.5 | 8.6 | -2.1 | -0.1 | -1.2 | 4.3

Screening results as filed in PubChem.
